The values that follow come from ChEMBL document CHEMBL4619791, “3-Difluoroalkyl Quaternary Oxindoles Inhibit Macrophage Pyroptosis by Blocking Inflammasome Recruitment of Caspase-1” (ACS Med Chem Lett, 2020).

Structures are written as SMILES. Calls of active or inactive are those of the source. The calls are words filed in the database; no cut-off is given here.

Series [1] has as its system BMDM. Put plainly: Inhibition of pyroptosis in LPS-primed C57BL/6 mouse primary BMDM assessed as effect on nigericin-induced cell morphological changes at 5 uM by propidium iodide staining based confocal microscopy. It is filed as functional. A digest of the protocol: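 Primary BMDM and J774A.1 cells treated with LPS and nigericin. Swelling, bubble formation and propidium iodide uptake visualized by epifluorescence microscopy.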

Series [2] concerns the target T1, Caspase-1 (Mus musculus) (UniProt P29452).
T1 sequence (whole entry): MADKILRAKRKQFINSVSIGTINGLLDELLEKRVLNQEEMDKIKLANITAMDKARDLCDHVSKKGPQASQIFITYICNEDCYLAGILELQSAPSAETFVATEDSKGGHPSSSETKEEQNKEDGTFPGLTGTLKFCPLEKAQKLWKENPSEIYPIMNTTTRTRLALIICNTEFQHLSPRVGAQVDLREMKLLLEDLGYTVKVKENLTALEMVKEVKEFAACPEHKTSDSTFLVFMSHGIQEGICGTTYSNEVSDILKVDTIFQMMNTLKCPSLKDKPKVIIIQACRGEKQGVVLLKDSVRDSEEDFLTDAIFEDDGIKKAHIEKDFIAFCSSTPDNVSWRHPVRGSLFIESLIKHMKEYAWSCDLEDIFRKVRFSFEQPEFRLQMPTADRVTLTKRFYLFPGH
The series is described as follows: Inhibition of caspase-1 activity in LPS-primed immortalized mouse […] cells assessed as reduction in nigericin-induced caspase-1 cleavage at 5 uM by Western blot analysis. It is filed as cell-based. The conditions noted are these: J774.A1. A digest of the protocol:
(§1)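 Western blot of full-length and cleaved caspase-1 and caspase-8 in J774A.1 cells after nigericin, with tubulin as loading control. Bands quantified as bar graphs.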
Background: In western blotting, separated proteins are transferred to a membrane and probed.

For the next series, the target named is T2, Caspase-8 (Mus musculus) (UniProt O89110).
T2 sequence (whole entry): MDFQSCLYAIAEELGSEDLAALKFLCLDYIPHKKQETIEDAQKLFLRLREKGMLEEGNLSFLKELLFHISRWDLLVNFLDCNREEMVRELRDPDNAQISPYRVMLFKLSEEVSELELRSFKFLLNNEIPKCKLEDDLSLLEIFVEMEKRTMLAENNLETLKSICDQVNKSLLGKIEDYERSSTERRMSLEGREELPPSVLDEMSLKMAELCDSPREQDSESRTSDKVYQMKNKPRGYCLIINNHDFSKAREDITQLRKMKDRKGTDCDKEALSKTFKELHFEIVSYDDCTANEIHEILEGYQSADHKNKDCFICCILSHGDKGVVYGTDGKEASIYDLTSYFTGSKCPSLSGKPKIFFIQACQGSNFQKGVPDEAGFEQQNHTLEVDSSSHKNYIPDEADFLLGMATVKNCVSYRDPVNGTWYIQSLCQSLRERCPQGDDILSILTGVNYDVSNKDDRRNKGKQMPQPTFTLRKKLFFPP
The series is described as follows: Inhibition of caspase-8 activity in LPS-primed immortalized mouse […] cells assessed as reduction in nigericin-induced caspase-8 cleavage at 5 uM by Western blot analysis. It is filed as cell-based. Particulars: J774.A1. A digest of the protocol: as §1

Series [3] addresses T1, Caspase-1 (Mus musculus). Put plainly: Inhibition of caspase-1 activity in LPS-primed immortalized mouse […] cells assessed as reduction in nigericin-induced Ac-YVAD-pNA cleavage using Ac-YVAD-pNA as substrate at 5 uM by FAM-FLICA reagent based confocal microscopy. The format is cell-based. Particulars: J774.A1. A digest of the protocol: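 Nigericin-treated macrophages. Active caspase-1 was detected two ways: in J774A.1 cells stained with the FAM-FLICA probe plus Hoechst, imaged by confocal microscopy and FLICA intensity quantified in ≥20 cells per group; and with the Ac-YVAD-pNA substrate. Mean ± SEM, n ≥ 3.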

Series [4] concerns J774.A1. Put plainly: Inhibition of pyroptosis in LPS-primed immortalized mouse […] cells assessed as reduction in nigericin-induced IL-beta secretion by imaging analysis. It is filed as functional.
Series [5] deals with BMDM. Put plainly: Inhibition of pyroptosis in LPS-primed C57BL/6 mouse primary BMDM assessed as reduction in nigericin-induced cell death by LDH assay. The format is functional, cell-based. A digest of the protocol: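 Primary murine macrophages primed with LPS and stimulated with nigericin across a dose range. IL-1β release, LDH release and Alamar blue measured. Means ± SE, ≥3 experimental replicates.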

Series [6] in a line: Toxicity in zebrafish embryo. Set-up: species or system Danio rerio. Particulars: in vivo. Summed up:
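Zebrafish embryos exposed to compound. EC100 is the concentration at which all treated embryos show early lethality, embryonic defects or developmental delay.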

In series [7] the test system is Mus musculus. The series is described as follows: Antiinflammatory activity against LPS-induced sepsis C57BL/6J mouse model assessed as reduction in alveolar congestion at 20 mg/kg, iv administered as single dose for 1 hr prior to LPS challenge and measured after 48 hrs by hematoxylin-eosin staining based inverted microscopy analysis. It is filed as functional, organism-based.

The test system of series [8] is J774.A1. Put plainly: Inhibition of pyroptosis in LPS-primed immortalized mouse […] cells assessed as reduction in poly (dA:dT) induced […] secretion by ELISA. The format is functional, cell-based. A digest of the protocol: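 J774A.1 cells stimulated with flagellin or poly(dA:dT). IL-1β release measured by ELISA. Mean ± SEM, n ≥ 3 independent experiments.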

In series [9] the target is NACHT, LRR and PYD domains-containing protein 3 (Mus musculus) (UniProt Q8R4B8). The series is described as follows: Activation of NLRP3 in LPS-primed C57BL/6 mouse primary BMDM transfected with eGFP-tagged ASC assessed as nigericin-induced ASC oligomerization by measuring speck formation at 5 uM by confocal microscopy. Summed up: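 Primary macrophages transfected with an ASC-GFP plasmid, then given LPS and nigericin to induce ASC specks. Imaged by confocal microscopy.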

Another series has as its system THP-1. The series is described as follows: Inhibition of pyroptosis in LPS-primed human THP1 assessed as reduction in nigericin-induced pyroptotic-pore formation by propidium iodide uptake assay. It is filed as functional, cell-based. Summed up: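 THP-1 cells induced to pyroptosis. Cell death read by LDH release and pore formation by PI uptake. Means ± SE, ≥3 experimental replicates.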

Series [10] relates to Mus musculus. Put plainly: Antiinflammatory activity against LPS-induced sepsis C57BL/6J mouse model assessed as reduction in alveolar exudate at 20 mg/kg, iv administered as single dose for 1 hr prior to LPS challenge and measured after 48 hrs by hematoxylin-eosin staining based inverted microscopy analysis. It is filed as functional, organism-based.
The target in the next series is T3, Caspase-1 (Homo sapiens) (UniProt P29466).
T3 sequence (whole entry): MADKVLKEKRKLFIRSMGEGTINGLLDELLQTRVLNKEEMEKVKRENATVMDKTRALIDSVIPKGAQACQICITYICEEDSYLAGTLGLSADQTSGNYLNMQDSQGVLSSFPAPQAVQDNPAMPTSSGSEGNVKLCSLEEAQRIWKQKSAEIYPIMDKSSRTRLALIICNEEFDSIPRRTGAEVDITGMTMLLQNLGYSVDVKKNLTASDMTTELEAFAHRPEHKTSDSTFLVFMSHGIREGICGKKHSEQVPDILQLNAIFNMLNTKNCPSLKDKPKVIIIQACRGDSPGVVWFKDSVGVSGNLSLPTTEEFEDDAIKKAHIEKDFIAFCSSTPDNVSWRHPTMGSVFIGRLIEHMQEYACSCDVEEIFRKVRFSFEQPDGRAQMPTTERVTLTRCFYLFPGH
Put plainly: Inhibition of ASC-mediated caspase-1 cleavage in human THP1 cells transfected with GFP-tagged ASC at 5 uM FACS analysis. The format is cell-based. The conditions noted are these: THP-1.

Series [11] can be described thus: Lipid-water partition coefficient, logP of the compound. It is filed as physicochemical.
In series [12] the target is Nlrp3/Pycard (Mus musculus) (UniProt Q8R4B8+Q9EPB4). The series is described as follows: Inhibition of NLRP3-ASC interaction in LPS-primed immortalized mouse […] cells at 5 uM by co-immunoprecipitation assay. It is filed as cell-based. Particulars: J774.A1. A digest of the protocol:
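Coimmunoprecipitation of endogenous ASC and NLRP3 in immortalized macrophages.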

Sequence of NACHT, LRR and PYD domains-containing protein 3 (Mus musculus) (Q8R4B8 whole entry, the tested form may be a part): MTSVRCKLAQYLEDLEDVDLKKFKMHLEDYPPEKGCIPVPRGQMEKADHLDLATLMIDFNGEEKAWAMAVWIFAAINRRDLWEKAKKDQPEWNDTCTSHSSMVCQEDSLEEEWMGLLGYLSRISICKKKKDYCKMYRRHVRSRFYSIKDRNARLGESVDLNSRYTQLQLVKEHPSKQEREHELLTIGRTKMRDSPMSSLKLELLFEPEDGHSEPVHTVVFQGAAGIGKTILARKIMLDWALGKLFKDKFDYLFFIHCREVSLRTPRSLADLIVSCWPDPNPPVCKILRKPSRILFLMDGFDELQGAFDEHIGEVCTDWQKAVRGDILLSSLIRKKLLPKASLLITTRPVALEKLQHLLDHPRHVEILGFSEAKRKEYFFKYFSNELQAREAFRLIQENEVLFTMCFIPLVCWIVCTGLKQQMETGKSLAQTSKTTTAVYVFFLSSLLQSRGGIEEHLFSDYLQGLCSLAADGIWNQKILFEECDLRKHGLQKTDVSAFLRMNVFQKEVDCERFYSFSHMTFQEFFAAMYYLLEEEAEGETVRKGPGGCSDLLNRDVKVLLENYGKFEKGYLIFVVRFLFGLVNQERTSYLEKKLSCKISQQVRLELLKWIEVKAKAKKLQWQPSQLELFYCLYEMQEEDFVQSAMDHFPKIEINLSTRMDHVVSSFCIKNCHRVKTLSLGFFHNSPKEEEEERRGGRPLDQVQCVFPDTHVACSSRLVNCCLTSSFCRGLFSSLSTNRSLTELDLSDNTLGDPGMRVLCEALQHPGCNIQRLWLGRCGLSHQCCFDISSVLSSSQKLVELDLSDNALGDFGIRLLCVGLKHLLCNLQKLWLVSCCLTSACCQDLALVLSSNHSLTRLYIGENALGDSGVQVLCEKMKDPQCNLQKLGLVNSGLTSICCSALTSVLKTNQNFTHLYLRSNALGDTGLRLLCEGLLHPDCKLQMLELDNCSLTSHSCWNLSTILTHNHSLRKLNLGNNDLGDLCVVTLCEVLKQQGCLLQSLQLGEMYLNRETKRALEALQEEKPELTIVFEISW
Sequence of Nlrp3/Pycard (Mus musculus) (Q8R4B8 whole entry, looked up): as the sequence (Q8R4B8 whole entry, the tested form may be a part) above
Sequence of Nlrp3/Pycard (Mus musculus) (Q9EPB4 whole entry, looked up): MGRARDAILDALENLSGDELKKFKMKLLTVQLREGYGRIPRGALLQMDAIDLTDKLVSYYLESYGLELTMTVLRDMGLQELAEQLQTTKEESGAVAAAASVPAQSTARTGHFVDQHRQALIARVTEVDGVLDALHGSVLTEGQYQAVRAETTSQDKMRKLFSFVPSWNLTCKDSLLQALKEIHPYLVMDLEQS

`CCOC(CN1C(=O)C(NC(=O)Nc2ccc(C)cc2)(C(F)(F)C(=O)Nc2ccc(C)cc2)c2ccccc21)OCC` (stereo not given): the inhibition result with BMDM [1], at Caspase-1 (Mus musculus) [2], at Caspase-1 (Mus musculus) [3], in the series with J774.A1 [8], in the series with THP-1 and on Caspase-1 (Homo sapiens) was “Active” in each case. For the same compound, the inhibition entry (on Caspase-8 (Mus musculus); in series [12]) was “inactive” each time. Moreover, the Activity in the series with J774.A1 [4] worked out at 92.13 pg/mL. In addition, the inhibition result in the series on BMDM [5] is “Dose-dependent effect”. This compound yielded an EC100 in series [6] above 50 µM. Moreover, the result with Mus musculus [7] and in the series on Mus musculus [10] was Active. Besides, the outcome in series [9] was inactive. The logP (commonly a log measure of how a compound divides between an organic and an aqueous phase) in series [11] came out at 4.1.
